# Bridges are numbered along the chain shown (N, C = ends). Where no end group is shown, it is not given here.
# Assays:
# [1] = system: untransfected CHO-K1 cells; conditions: ref 35 (Pierce et al. 2020); cited from earlier work
# [2] = system: non-transfected CHO-K1 cells; conditions: ref 35 (Pierce et al. 2020); cited from earlier work
# [3] = system: marmoset vasopressin receptor 1a (mV1aR); test: FLIPR Membrane Potential; type: cell-based, marmoset (Callithrix jacchus); conditions: mV1aR expressing cells
# Outline: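 CHO-K1 cells stably expressing the species' V1aR were plated at 0.3 million cells/mL and grown overnight. They were loaded with FMP Blue in Locke's buffer (pH 7.4, 2.3 mM CaCl2) for 45 min at 37°C. After 60 s baseline, log concentrations of peptide were added, with all peptides run in parallel on one plate. Reads were ex 530/em 565 nm every 2 s for 200 s.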
# [4] = system: membrane hyperpolarization in hV1aR-expressing CHO cells; type: cell-based, Chinese hamster
# [5] = system: membrane hyperpolarization in mV1aR-expressing CHO cells; type: cell-based, Chinese hamster
# [6] = system: membrane hyperpolarization in qV1aR-expressing CHO cells; type: cell-based, Chinese hamster
# [7] = system: intracellular Ca2+ mobilization in qV1aR-expressing CHO cells; type: cell-based, Chinese hamster; conditions: 1 μM final concentration
# Outline: (§1)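 Stably receptor-transfected CHO-K1 cells were plated at 0.3 million cells/mL and grown overnight. They were loaded for 60 min at 37°C with 4 μM Fluo-3 AM and 0.04% pluronic acid in Locke's buffer (pH 7.4, 2.3 mM CaCl2, 0.5 mM probenecid), then washed four times. Thapsigargin (1 μM final) was given for 5 min. After 60 s baseline, peptide was added and read at ex 488/em 538 nm every 2 s for 200 s.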
# [8] = system: intracellular Ca2+ mobilization in hV1aR-expressing CHO cells; type: cell-based, Chinese hamster; conditions: 1 μM final concentration
# Outline: as §1
# [9] = system: intracellular Ca2+ mobilization in mV1aR-expressing CHO cells; type: cell-based, Chinese hamster; conditions: 1 μM final concentration
# Outline: as §1
compound,measurement,setting,value
"N=C(N)NCCC[C@H](NC(=O)[C@@H]1CCCN1C(=O)[C@@H]1CSSC[C@H](N)C(=O)N[C@@H](Cc2ccc(O)cc2)C(=O)N[C@@H](Cc2ccccc2)C(=O)N[C@@H](CCC(N)=O)C(=O)N[C@@H](CC(N)=O)C(=O)N1)C(=O)NCC(N)=O [AVP, Arginine vasopressin]",induced hyperpolarizing response,[1],absence
same,Ca2+ mobilization,[2],did not mobilize
same,"shape of concentration response curve, membrane hyperpolarization",[3],U-shaped concentration response curve
"CC(=O)OCOC(=O)CN(CC(=O)OCOC(C)=O)c1ccccc1OCCOc1ccccc1N(CC(=O)OCOC(C)=O)CC(=O)OCOC(C)=O [BAPTA-AM, 1,2-Bis(2-aminophenoxy)ethane-N,N,N′,N′-tetraacetic acid tetrakis (acetoxymethyl ester)]",effect of pretreatment on AVP and OT-analog induced membrane hyperpolarization,[4],blocked
same,effect of pretreatment on AVP and OT-analog induced membrane hyperpolarization,[5],blocked
same,effect of pretreatment on AVP and OT-analog induced membrane hyperpolarization,[6],blocked
Clc1ccccc1C(c1ccccc1)(c1ccccc1)n1cccn1 [TRAM-34],effect of pretreatment on AVP and OT-analog induced membrane hyperpolarization,[4],most effective inhibition
same,effect on SKA-31-induced membrane hyperpolarization,[4],inhibited
same,effect of pretreatment on AVP and OT-analog induced membrane hyperpolarization,[5],most effective inhibition
same,effect on SKA-31-induced membrane hyperpolarization,[5],inhibited
same,effect of pretreatment on AVP and OT-analog induced membrane hyperpolarization,[6],most effective inhibition
same,effect on SKA-31-induced membrane hyperpolarization,[6],inhibited
CC(C)(O)[C@H]1O[C@H]2CC[C@@]3(C)[C@@](O)(CC[C@H]4Cc5c([nH]c6ccccc56)[C@@]43C)C2=CC1=O [paxilline],effect of pretreatment on AVP and OT-analog induced membrane hyperpolarization,[4],little to no effect
same,effect on NS-1619-induced membrane hyperpolarization,[4],inhibited
same,effect of pretreatment on AVP and OT-analog induced membrane hyperpolarization,[5],little to no effect
same,effect on NS-1619-induced membrane hyperpolarization,[5],inhibited
same,effect on NS-1619-induced membrane hyperpolarization,[6],inhibited
same,inhibition of AVP or OT-analog induced membrane hyperpolarization,[6],15-30%
C/C=C(/C)C(=O)O[C@H]1C(C)=C2[C@H]([C@@H]1OC(=O)CCCCCCC)[C@@](C)(OC(C)=O)C[C@H](OC(=O)CCC)[C@@]1(O)[C@H]2OC(=O)[C@@]1(C)O [thapsigargin],effect of pretreatment on AVP and OT-analog induced membrane hyperpolarization,[4],eliminated
same,effect of pretreatment on AVP and OT-analog induced membrane hyperpolarization,[5],eliminated
same,effect of pretreatment on AVP and OT-analog induced calcium mobilization,[7],blocked
same,effect of pretreatment on AVP and OT-analog induced calcium mobilization,[8],blocked
same,effect of pretreatment on AVP and OT-analog induced calcium mobilization,[9],blocked
same,effect of pretreatment on AVP and OT-analog induced membrane hyperpolarization,[6],eliminated
"apamin: selective inhibitor of SKCa channels (CNCKAPETALCARRCQQH-NH2; disulfide 1-11, 3-15; UniProt P01500 28-45, looked up)",effect on AVP or Pro^8-OT-induced hyperpolarizing response,[4],did not markedly affect
same,reduction of Leu^8-OT-induced membrane hyperpolarization,[4],~ 50%
same,inhibition of AVP or OT-analog induced membrane hyperpolarization,[5],≤ 10%
same,inhibition of AVP or OT-analog induced membrane hyperpolarization,[6],≤ 10%

# — publication PMC7250216 (Biomedicine & pharmacotherapy = Biomedecine & …, 2020)
